These results are taken from ChEMBL document CHEMBL1121552, “Glycolipids as potential immunologic adjuvants” (1980).

What all share (type): functional
The species named for assay [1] is Mus musculus. As to the kind of experiment: Geometric mean titer of mice receiving 5 ug compound along with vaccine was determined after 21 days. An outline of the steps: (§1)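 ICR/Ha mice, groups of eight, were injected with an influenza hemagglutinin antigen vaccine plus adjuvant. Hemagglutination-inhibition antibody was assayed in sera taken 21 days post-injection. Titer is the reciprocal of the serum dilution, reported as the group geometric mean.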

For assay [2], the species on record is Mus musculus. As to the kind of experiment: Mitogenic activity is evaluated in vitro against splenocyte culture from C58 mice; NA means no activity. An outline of the steps:
(§2)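 Washed splenocytes from C58 mice were plated at 6 x 10^5 viable lymphocytes per well in RPMI 1640 with 10% fetal calf serum. Compound dilutions were added with Con A, E. coli LPS, or medium alone and incubated at 37 °C for 3-4 days. [3H]thymidine was then added, and cells were harvested 4 h later. Counts are geometric means of four replicate wells.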

For assay [3], the species on record is Mus musculus. As to the kind of experiment: Geometric mean titer of mice receiving 50 ug compound along with vaccine was determined after 21 days. An outline of the steps: as §1
For assay [4], the species on record is Mus musculus. As to the kind of experiment: Mitogenic activity is evaluated in vitro against splenocyte culture from C58 mice; mitogenic. An outline of the steps:
as §2

Active and inactive are the calls of the source. The calls are words filed in the database; no cut-off is given here.

For `CCCCCCCC/C=C\CCCCCCCCSC1OC(C)C(O)C(O)C1O` (stereo unspecified), the Activity in assay [1] came out at 61.69.

With `CC(C)CCC[C@@H](C)[C@H]1CC[C@H]2[C@@H]3CC=C4C[C@@H](OCCCCCCS[C@@H]5O[C@@H](CO)[C@@H](O[C@@H]6O[C@@H](CO)[C@H](O)[C@H](O)[C@@H]6O)[C@H](O)[C@@H]5O)CC[C@]4(C)[C@H]3CC[C@]12C`, the outcome in assay [2] was inactive. Also, the Activity in assay [3] amounted to 40.

As to `CC(=O)N[C@H]1C(O)O[C@H](CO)[C@@H](O)[C@@H]1O[C@H](C)C(=O)N[C@@H](C)C(=O)N[C@H](CCC(=O)O)C(N)=O` (stereo partly specified) [MURAMYL DIPEPTIDE], the Activity result is given as “Mitogenic” in assay [4] and 40 in assay [3].

Take `CC(C)CCCC(C)C1CCC2C3CC=C4CC(OCCCCCCSC5OC(C)C(O)C(O)C5O)CCC4(C)C3CCC12C` (stereo unspecified): the result in assay [2] was inactive. Besides, the Activity in assay [1] is reported as 28.28.

The molecule `CC1OC(SCCCc2ccc(C(F)(F)C(F)(F)c3ccccc3)cc2)C(O)C(O)C1O` (stereo unspecified) yielded an Activity in assay [1] of 33.64.

For the molecule `CC1OC(SCCC23C[C@H]4C[C@@H](C2)C[C@@H](C3)C4)C(O)C(O)C1O` (stereo partly specified), the Activity in assay [1] was determined as 47.57.

`CC(C)CCCC(C)C1CCC2C3CC=C4CC(OCCC#CCCSC5OC(C)C(O)C(O)C5O)CCC4(C)C3CCC12C` (stereo unspecified): the result in assay [2] was inactive. The molecule also showed an Activity in assay [3] of 33.64.
